Experimental data taken from ChEMBL document CHEMBL4007393 (J Med Chem, 2017).
≈ marks a conversion by molar mass, not a printed value.

Columns and labels:
[1] = Kinetic solubility of the compound in water after 30 mins by nephelometric analysis; assay type: physicochemical; details: read-out: Kinetic_solubility
How it was run: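 DMSO stock diluted into water to 1% final DMSO and left at ambient temperature for 30 min. Solubility range read by nephelometry.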

[2] = Cmax in FVB mouse at 30 mg/kg, administered through oral gavage as single dose by LC-MS analysis; assay type: ADME, organism-based; design: dose 30 mg/kg, route oral; details: in vivo
How it was run: (§1)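 Non-infected mice given one oral gavage dose of 30 mg/kg as an aqueous suspension. Terminal cardiac blood taken under isoflurane, centrifuged at 4 °C, plasma stored at -20 °C. Plasma proteins precipitated with acetonitrile (2:1 or 3:1), supernatant run by LC/MS with diazepam internal standard against a blank mouse plasma calibration curve. PK parameters calculated noncompartmentally.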

[3] = AUC (0 to infinity) in FVB mouse at 30 mg/kg, administered through oral gavage as single dose by LC-MS analysis; assay type: ADME, organism-based; design: dose 30 mg/kg, time infinity, route oral; details: in vivo; how it was run: as §1
[4] = Plasma concentration in FVB mouse at 30 mg/kg, administered through oral gavage as single dose measured after 48 hrs post dose by LC-MS analysis; assay type: ADME, organism-based; how it was run: as §1
Rattus norvegicus = test: Drug accumulation in rat at 100 to 300 mg/kg, po administered every third day for 5 doses measured after 2 weeks relative to control; assay type: ADME, organism-based; details: in vivo, 336 h
How it was run: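 Male rats were given oral gavage doses of 100 or 300 mg/kg every third day for five doses, alongside a vehicle group. The vehicle was the same formulation used for the mouse efficacy studies. Plasma concentrations were followed over the dosing period to assess accumulation, together with general condition, body weight, biochemistry and histopathology.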

[5] = Plasma concentration in rat at 300 mg/kg, po administered every third day for 5 doses measured after 2 weeks; assay type: ADME, organism-based
How it was run: (§2)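 Male rats dosed by oral gavage at 100 or 300 mg/kg every third day for 5 doses, in the same vehicle as the mouse efficacy and exposure studies; vehicle controls included. Endpoints: general condition, body weight, clinical biochemistry, histopathology, mortality and plasma concentrations.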

[6] = Plasma concentration in rat at 100 mg/kg, po administered every third day for 5 doses measured after 2 weeks; assay type: ADME, organism-based; how it was run: as §2

Row | SMILES | solubility kinetic at 0.5 h [1] | Cmax [2] | AUC(0-inf) [3] | concentration at 48 h [4] | fold change (FC) (Rattus norvegicus) | concentration at 336 h [5] | concentration at 336 h [6]
1 | c1cc([C@H]2CC[C@]3(CC2)OOC2(O3)C3CC4CC(C3)CC2C4)ccc1OCCN1CCC1 (stereo partly drawn) | > 100 µg/mL | – | – | – | – | – | –
2 | NCCCCOc1ccc([C@H]2CC[C@]3(CC2)OOC2(O3)C3CC4CC(C3)CC2C4)cc1 (stereo partly drawn) | 50 to 100 µg/mL (≈ 117 to 234 µM) | 370 nM | 11 µM·h | 23.4 nM | – | – | –
3 | CC(C)(N)CCOc1ccc([C@H]2CC[C@]3(CC2)OOC2(O3)C3CC4CC(C3)CC2C4)cc1 (stereo partly drawn) | 50 to 100 µg/mL (≈ 113 to 226 µM) | 1050 nM | 27.8 µM·h | 89.2 nM | 1 to 4 | – | –
4 | O=C(c1ccc([C@H]2CC[C@]3(CC2)OOC2(O3)C3CC4CC(C3)CC2C4)cc1)N1CCNCC1 (stereo partly drawn) | > 100 µg/mL | – | – | – | – | – | –
5 | c1cc([C@H]2CC[C@]3(CC2)OOC2(O3)C3CC4CC(C3)CC2C4)ccc1OCC1CCNCC1 (stereo partly drawn) | 12.5 to 25 µg/mL (≈ 27.6 to 55.1 µM) | 465 nM | 8.9 µM·h | 17.9 nM | – | – | –
6 | c1cc([C@H]2CC[C@]3(CC2)OOC2(O3)C3CC4CC(C3)CC2C4)ccc1OCCN1CCCOCC1 (stereo partly drawn) | 3.1 to 6.3 µg/mL (≈ 6.41 to 13 µM) | 2610 nM | 16.8 µM·h | 13.2 nM | – | – | –
7 | c1cc([C@H]2CC[C@]3(CC2)OOC2(O3)C3CC4CC(C3)CC2C4)ccc1OCCC1CCNCC1 (stereo partly drawn) | > 100 µg/mL | 1190 nM | 34.1 µM·h | 192 nM | – | – | –
8 | c1cc([C@H]2CC[C@]3(CC2)OOC2(O3)C3CC4CC(C3)CC2C4)ccc1OCCN1CCNCC1 (stereo partly drawn) | > 100 µg/mL | 752 nM | 16.8 µM·h | 23.9 nM | – | – | –
9 | [O-][S+]1CCN(CCCOc2ccc([C@H]3CC[C@]4(CC3)OOC3(O4)C4CC5CC(C4)CC3C5)cc2)CC1 (stereo partly drawn) | < 1.6 µg/mL | – | – | – | – | 1000 to 2000 ng/mL | –
10 | O[C@H]1CC[C@H](NCCCOc2ccc([C@H]3CC[C@]4(CC3)OOC3(O4)C4CC5CC(C4)CC3C5)cc2)CC1 (stereo partly drawn) | > 100 µg/mL | 721 nM | 12.8 µM·h | 26.5 nM | – | – | –
11 | NCCOc1ccc([C@H]2CC[C@]3(CC2)OOC2(O3)C3CC4CC(C3)CC2C4)cc1 (stereo partly drawn) | > 100 µg/mL | 287 nM | 3.42 µM·h | 4.73 nM | 1 to 4 | – | –
12 | NC1CCN(S(=O)(=O)c2ccc([C@H]3CC[C@]4(CC3)OOC3(O4)C4CC5CC(C4)CC3C5)cc2)CC1 (stereo partly drawn) | 12.5 to 25 µg/mL (≈ 24.9 to 49.7 µM) | – | – | – | – | – | –
13 | CC(C)(O)CN1CCC(Oc2ccc([C@H]3CC[C@]4(CC3)OOC3(O4)C4CC5CC(C4)CC3C5)cc2)CC1 (stereo partly drawn) | 1.6 to 3.1 µg/mL (≈ 3.13 to 6.06 µM) | 1810 nM | 27.7 µM·h | 22.7 nM | – | 1000 to 2000 ng/mL | –
14 | CC(C)(O)CNCCCOc1ccc([C@H]2CC[C@]3(CC2)OOC2(O3)C3CC4CC(C3)CC2C4)cc1 (stereo partly drawn) | > 100 µg/mL | 1210 nM | 22.8 µM·h | 36 nM | – | > 1900 ng/mL | –
15 | FC1(F)C2CC3CC1CC(C2)C31OO[C@]2(CC[C@@H](c3ccc(OCCN4CCOCC4)cc3)CC2)O1 (stereo partly drawn) | 1.6 to 3.1 µg/mL (≈ 3.16 to 6.13 µM) | – | – | – | – | – | –
16 | c1cc([C@H]2CC[C@]3(CC2)OOC2(O3)C3CC4CC(C3)CC2C4)ccc1OC1CCNCC1 (stereo partly drawn) | > 100 µg/mL | 810 nM | 16.4 µM·h | 49.4 nM | – | – | –
17 | c1cc([C@H]2CC[C@]3(CC2)OOC2(O3)C3CC4CC(C3)CC2C4)ccc1CN1CCOCC1 (stereo partly drawn) | 1.6 to 3.1 µg/mL (≈ 3.64 to 7.05 µM) | – | – | – | – | – | –
18 | c1cc([C@H]2CC[C@]3(CC2)OOC2(O3)C3CC4CC(C3)CC2C4)ccc1OCCCN1CCOCC1 (stereo partly drawn) | 1.6 to 3.1 µg/mL (≈ 3.31 to 6.41 µM) | – | – | – | – | – | –
19 | CC1(C)CC(O)(COc2ccc([C@H]3CC[C@]4(CC3)OOC3(O4)C4CC5CC(C4)CC3C5)cc2)CC(C)(C)N1 (stereo partly drawn) | > 100 µg/mL | 1000 nM | 32.9 µM·h | 122 nM | – | – | –
20 | c1ccc([C@H]2CC[C@]3(CC2)OOC2(O3)C3CC4CC(C3)CC2C4)c(OCCN2CCOCC2)c1 (stereo partly drawn) | 3.1 to 6.3 µg/mL (≈ 6.6 to 13.4 µM) | – | – | – | – | – | –
21 | CC(C)(CN)Oc1ccc([C@H]2CC[C@]3(CC2)OOC2(O3)C3CC4CC(C3)CC2C4)cc1 (stereo partly drawn) | > 100 µg/mL | 529 nM | 11.3 µM·h | 7.97 nM | – | – | –
22 | CS(=O)(=O)N1CCN(CCCOc2ccc([C@H]3CC[C@]4(CC3)OOC3(O4)C4CC5CC(C4)CC3C5)cc2)CC1 (stereo partly drawn) | < 1.6 µg/mL | – | – | – | – | – | –
23 | c1cc([C@H]2CC[C@]3(CC2)OOC2(O3)C3CC4CC(C3)CC2C4)ccc1OCCOC1CCNCC1 (stereo partly drawn) | 50 to 100 µg/mL (≈ 103 to 207 µM) | 633 nM | 19 µM·h | 97.6 nM | – | – | –
24 | c1cc([C@H]2CC[C@]3(CC2)OOC2(O3)C3CC4CC(C3)CC2C4)ccc1OCCN1CC2(COC2)C1 (stereo partly drawn) | 50 to 100 µg/mL (≈ 104 to 208 µM) | – | – | – | – | – | –
25 | c1cc([C@H]2CC[C@]3(CC2)OOC2(O3)C3CC4CC(C3)CC2C4)ccc1OCCN1CCCCC1 (stereo partly drawn) | 6.3 to 12.5 µg/mL (≈ 13.5 to 26.7 µM) | – | – | – | – | – | –
26 | N[C@H]1CC[C@@H](Oc2ccc([C@H]3CC[C@]4(CC3)OOC3(O4)C4CC5CC(C4)CC3C5)cc2)CC1 (stereo partly drawn) | 25 to 50 µg/mL (≈ 55.1 to 110 µM) | 1170 nM | 29.5 µM·h | 145 nM | 1 to 4 | – | –
27 | NCCCOc1ccc([C@H]2CC[C@]3(CC2)OOC2(O3)C3CC4CC(C3)CC2C4)cc1 (stereo partly drawn) | – | – | – | – | 1 to 4 | – | –
28 | CC(C)(N)CNC(=O)C[C@H]1CC[C@]2(CC1)OOC1(O2)C2CC3CC(C2)CC1C3 (stereo partly drawn) | > 100 µg/mL | 776 nM | 2.61 µM·h | < 1 nM | – | – | –
29 | c1cc([C@H]2CC[C@]3(CC2)OO[C@]2(O3)C3CC4CC(C3)CC2C4)ccc1OCCN1CCOCC1 [ARTEFENOMEL] | < 1.6 µg/mL | 3800 nM | 38.7 µM·h | 132 nM | – | 6300 ng/mL | 4600 ng/mL
